Test results published in ChEMBL document CHEMBL2434871, “Discovery of a potent dual EGFR/HER-2 inhibitor L-2 (selatinib) for the treatment of cancer” (Eur J Med Chem, 2013).

Columns and labels:
[1] = target: Receptor tyrosine-protein kinase erbB-2 (Homo sapiens, UniProt P04626); test: Inhibition of HER-2 (unknown origin) using poly-(Glu4-Tyr) as substrate after 1 hr by ELISA-based spectrophotometry
How it was run: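 ELISA on plates pre-coated with poly(Glu,Tyr 4:1) substrate. Serially diluted compounds plus ATP were added in 50 mM HEPES pH 7.4 containing 20 mM MgCl₂, 0.2 mM MnCl₂, 0.1 mM Na₃VO₄ and 1 mM DTT. Phosphotyrosine was detected with anti-phosphotyrosine antibody PY99 (1:500), then HRP anti-mouse IgG, then o-phenylenediamine/H₂O₂ at pH 5.5.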

[2] = target: Epidermal growth factor receptor (Homo sapiens, UniProt P00533); test: Inhibition of EGFR (unknown origin) using poly-(Glu4-Tyr) as substrate after 1 hr by ELISA-based spectrophotometry
BT-474 = test: Cytotoxicity against human BT474 cells after 72 hrs by SRB assay; assay type: functional, cell-based; conditions: BT-474, 72 h
NCI-N87 [3] = test: Cytotoxicity against human NCI-N87 cells after 72 hrs by SRB assay; assay type: functional, cell-based; conditions: NCI-N87, 72 h
NCI-N87 [4] = test: Antitumor activity against human NCI-N87 cells xenografted in BALB/c athymic mouse assessed as tumor regression at 200 mg/kg, po qd after 28 days relative to vehicle-treated control; assay type: functional; conditions: NCI-N87, 672 h, read-out: TGI
How it was run: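 Female BALB/c athymic mice, 4–6 weeks old, received 2 × 10⁶ NCI-N87 or SK-OV-3 cells s.c. in the right flank. At a tumor volume of 100–300 mm³ they were randomized (control n = 10, treated n = 6). Tosylate salt was given at 200 mg/kg qd by oral gavage, and controls received vehicle. Tumor volume was taken as length × width²/2 by caliper. Inhibition = (1 − T/C) × 100% on mean relative tumor volume (RTV). Two-tailed t test.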

Mus musculus [5] = test: Toxicity in BALB/c athymic mouse xenografted with human SKOV3 cells assessed as bloody stool at 200 mg/kg, po qd after 4 days; assay type: organism-based, SK-OV-3; set-up: dose 200 mg/kg, route oral; conditions: in vivo, 96 h
Mus musculus [6] = test: Toxicity in BALB/c athymic mouse xenografted with human NCI-N87 cells assessed as bloody stool at 200 mg/kg, po qd after 4 days; assay type: organism-based; set-up: dose 200 mg/kg, route oral; conditions: in vivo, 96 h
Mus musculus [7] = test: Toxicity in BALB/c athymic mouse xenografted with human SKOV3 cells assessed as hematuria at 200 mg/kg, po qd after 4 days; assay type: organism-based, SK-OV-3; set-up: dose 200 mg/kg, route oral; conditions: in vivo, 96 h
Mus musculus [8] = test: Toxicity in BALB/c athymic mouse xenografted with human NCI-N87 cells assessed as hematuria at 200 mg/kg, po qd after 4 days; assay type: organism-based; set-up: dose 200 mg/kg, route oral; conditions: in vivo, 96 h
Mus musculus [9] = test: Toxicity in BALB/c athymic mouse xenografted with human SKOV3 cells assessed as weight loss at 200 mg/kg, po qd after 4 days; assay type: organism-based, SK-OV-3; set-up: dose 200 mg/kg, route oral; conditions: in vivo, 96 h
Mus musculus [10] = test: Toxicity in BALB/c athymic mouse xenografted with human NCI-N87 cells assessed as weight loss at 200 mg/kg, po qd after 4 days; assay type: organism-based; set-up: dose 200 mg/kg, route oral; conditions: in vivo, 96 h
[11] = Aqueous solubility of the compound at 25 degC by shake-flask method; assay type: physicochemical; conditions: unbuffered water
SK-OV-3 = test: Antitumor activity against human SKOV3 cells xenografted in BALB/c athymic mouse assessed as tumor regression at 200 mg/kg, po qd after 21 days relative to vehicle-treated control; conditions: SK-OV-3, po, 504 h, read-out: TGI
Mus musculus [12] = test: Toxicity in BALB/c athymic mouse xenografted with human SKOV3 cells assessed as death at 200 mg/kg, po qd after 4 days; assay type: organism-based, SK-OV-3; set-up: dose 200 mg/kg, route oral; conditions: in vivo, 96 h
How it was run: (§1)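 Female BALB/c athymic mice, 4-6 weeks old and pathogen-free, were housed under sterile conditions. NCI-N87 or SK-OV-3 cells (2 × 10⁶) were implanted s.c. in the right flank. At tumor volumes of 100-300 mm³, mice were randomized to vehicle control (n = 10) or treatment (n = 6). Treatment was the tosylate salt at 200 mg/kg by oral gavage once daily. Mice were monitored for clinical signs, body weight and death.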

Mus musculus [13] = test: Toxicity in BALB/c athymic mouse xenografted with human NCI-N87 cells assessed as death at 200 mg/kg, po qd after 4 days; assay type: organism-based; set-up: dose 200 mg/kg, route oral; conditions: in vivo, 96 h; how it was run: as §1
Mus musculus [14] = test: Toxicity in BALB/c athymic mouse xenografted with human SKOV3 cells assessed as scruffy skin at 200 mg/kg, po qd; assay type: organism-based, SK-OV-3; set-up: dose 200 mg/kg, route oral; conditions: in vivo
Mus musculus [15] = test: Toxicity in BALB/c athymic mouse xenografted with human NCI-N87 cells assessed as scruffy skin at 200 mg/kg, po qd; assay type: organism-based; set-up: dose 200 mg/kg, route oral; conditions: in vivo
Mus musculus [16] = test: Toxicity in BALB/c athymic mouse xenografted with human SKOV3 cells assessed as diarrhea at 200 mg/kg, po qd; assay type: organism-based, SK-OV-3; set-up: dose 200 mg/kg, route oral; conditions: in vivo
Mus musculus [17] = test: Toxicity in BALB/c athymic mouse xenografted with human NCI-N87 cells assessed as diarrhea at 200 mg/kg, po qd; assay type: organism-based; set-up: dose 200 mg/kg, route oral; conditions: in vivo
Mus musculus [18] = test: Toxicity in BALB/c athymic mouse xenografted with human SKOV3 cells assessed as lethargic condition at 200 mg/kg, po qd; assay type: organism-based, SK-OV-3; set-up: dose 200 mg/kg, route oral; conditions: in vivo
Mus musculus [19] = test: Toxicity in BALB/c athymic mouse xenografted with human NCI-N87 cells assessed as lethargic condition at 200 mg/kg, po qd; assay type: organism-based; set-up: dose 200 mg/kg, route oral; conditions: in vivo

Sequence of Epidermal growth factor receptor (P00533 whole entry): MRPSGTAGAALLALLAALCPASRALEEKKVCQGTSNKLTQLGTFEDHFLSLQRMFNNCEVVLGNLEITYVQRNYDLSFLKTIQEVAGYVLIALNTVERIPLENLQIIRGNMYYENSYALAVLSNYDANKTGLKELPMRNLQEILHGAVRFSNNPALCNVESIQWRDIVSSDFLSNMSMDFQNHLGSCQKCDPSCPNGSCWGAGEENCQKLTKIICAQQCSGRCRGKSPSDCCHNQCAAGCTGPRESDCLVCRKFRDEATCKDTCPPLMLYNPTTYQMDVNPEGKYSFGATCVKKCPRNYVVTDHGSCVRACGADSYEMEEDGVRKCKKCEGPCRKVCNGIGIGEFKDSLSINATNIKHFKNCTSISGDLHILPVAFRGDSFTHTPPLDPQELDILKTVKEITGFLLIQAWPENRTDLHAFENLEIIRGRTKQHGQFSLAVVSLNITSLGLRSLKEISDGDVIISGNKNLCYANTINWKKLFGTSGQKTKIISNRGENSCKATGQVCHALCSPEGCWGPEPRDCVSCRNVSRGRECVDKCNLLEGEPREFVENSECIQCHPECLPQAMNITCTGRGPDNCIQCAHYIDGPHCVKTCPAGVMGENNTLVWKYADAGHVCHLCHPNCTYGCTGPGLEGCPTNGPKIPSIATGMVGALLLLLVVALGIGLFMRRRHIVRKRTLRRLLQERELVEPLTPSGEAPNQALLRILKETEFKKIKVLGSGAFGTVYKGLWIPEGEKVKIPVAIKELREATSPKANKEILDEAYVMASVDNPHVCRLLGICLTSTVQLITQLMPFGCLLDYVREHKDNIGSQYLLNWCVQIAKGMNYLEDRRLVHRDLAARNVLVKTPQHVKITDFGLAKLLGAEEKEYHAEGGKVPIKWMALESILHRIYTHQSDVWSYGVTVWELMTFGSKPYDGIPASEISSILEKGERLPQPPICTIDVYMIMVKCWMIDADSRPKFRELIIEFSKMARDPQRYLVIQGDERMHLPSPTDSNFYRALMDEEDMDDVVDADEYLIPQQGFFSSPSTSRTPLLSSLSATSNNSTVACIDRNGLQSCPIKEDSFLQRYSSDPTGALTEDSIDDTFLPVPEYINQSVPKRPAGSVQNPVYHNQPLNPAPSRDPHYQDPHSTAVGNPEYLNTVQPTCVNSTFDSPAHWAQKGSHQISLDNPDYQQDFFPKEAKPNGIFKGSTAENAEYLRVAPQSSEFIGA
Sequence of Receptor tyrosine-protein kinase erbB-2 (P04626 whole entry): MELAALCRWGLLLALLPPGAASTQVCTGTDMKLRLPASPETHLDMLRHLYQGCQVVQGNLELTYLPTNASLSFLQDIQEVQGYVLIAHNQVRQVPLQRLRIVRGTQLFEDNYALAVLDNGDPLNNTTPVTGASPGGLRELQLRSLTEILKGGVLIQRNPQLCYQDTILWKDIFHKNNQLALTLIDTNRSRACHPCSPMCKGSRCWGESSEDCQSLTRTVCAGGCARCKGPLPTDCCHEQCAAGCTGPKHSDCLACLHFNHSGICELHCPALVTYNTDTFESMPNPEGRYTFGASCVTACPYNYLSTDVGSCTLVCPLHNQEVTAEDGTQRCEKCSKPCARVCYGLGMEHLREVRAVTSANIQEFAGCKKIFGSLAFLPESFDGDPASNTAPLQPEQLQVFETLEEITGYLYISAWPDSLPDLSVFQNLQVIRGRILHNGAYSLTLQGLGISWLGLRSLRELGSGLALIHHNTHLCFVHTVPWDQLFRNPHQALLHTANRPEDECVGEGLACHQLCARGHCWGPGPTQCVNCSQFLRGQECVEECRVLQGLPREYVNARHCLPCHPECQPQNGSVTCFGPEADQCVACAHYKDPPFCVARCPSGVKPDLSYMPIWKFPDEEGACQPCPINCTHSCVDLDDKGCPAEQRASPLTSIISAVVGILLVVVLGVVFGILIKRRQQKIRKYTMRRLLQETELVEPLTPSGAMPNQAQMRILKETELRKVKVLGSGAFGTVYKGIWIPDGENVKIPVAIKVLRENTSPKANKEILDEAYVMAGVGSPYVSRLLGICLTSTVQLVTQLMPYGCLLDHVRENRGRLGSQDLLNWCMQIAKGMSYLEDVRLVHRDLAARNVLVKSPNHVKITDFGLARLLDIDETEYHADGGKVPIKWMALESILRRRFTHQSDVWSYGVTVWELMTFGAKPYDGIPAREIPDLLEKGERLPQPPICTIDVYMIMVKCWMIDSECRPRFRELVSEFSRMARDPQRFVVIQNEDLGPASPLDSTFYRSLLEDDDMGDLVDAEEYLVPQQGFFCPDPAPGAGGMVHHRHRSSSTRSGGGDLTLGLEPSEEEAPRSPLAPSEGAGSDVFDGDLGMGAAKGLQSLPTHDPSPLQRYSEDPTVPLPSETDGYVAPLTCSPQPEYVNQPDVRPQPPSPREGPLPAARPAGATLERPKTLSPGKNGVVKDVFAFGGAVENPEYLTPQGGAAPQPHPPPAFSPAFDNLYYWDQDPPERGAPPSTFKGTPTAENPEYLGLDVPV

CC(=O)N1CCN(Cc2ccc(-c3ccc4ncnc(Nc5ccc(OCc6cccc(F)c6)c(Cl)c5)c4c3)o2)CC1
IC50 [1]: 6.8 nM
IC50 [2]: 11.4 nM

CN1CCN(C(=O)c2ccc(-c3ccc4ncnc(Nc5ccc(OCc6cccc(F)c6)c(Cl)c5)c4c3)o2)CC1
IC50 [1]: 53.3 nM
IC50 [2]: 232 nM

CS(=O)(=O)NCCNCc1ccc(-c2ccc3ncnc(Nc4ccc(OCc5cccc(F)c5)c(Cl)c4)c3c2)o1
IC50 [1]: 15.9 nM
IC50 [2]: 18.7 nM

Fc1cccc(COc2ccc(Nc3ncnc4ccc(-c5ccc(CN6CCOCC6)o5)cc34)cc2Cl)c1
IC50 (BT-474): 84.6 nM
IC50 (NCI-N87 [3]): 62.8 nM
IC50 [1]: 13.1 nM
IC50 [2]: 26 nM

CCOC(=O)N1CCN(Cc2ccc(-c3ccc4ncnc(Nc5ccc(OCc6cccc(F)c6)c(Cl)c5)c4c3)o2)CC1
IC50 [1]: 14.4 nM
IC50 [2]: 28 nM

Cc1ccc(S(=O)(=O)O)cc1.O=S(=O)(CCNCc1ccc(-c2ccc3ncnc(Nc4ccc(OCc5cccc(F)c5)c(Cl)c4)c3c2)o1)CC(F)(F)F
inhibition in vivo at 200 mg/kg (NCI-N87 [4]): 46.9%
Activity (Mus musculus [5]): Non-toxic
Activity (Mus musculus [6]): Non-toxic
Activity (Mus musculus [7]): Non-toxic
Activity (Mus musculus [8]): Non-toxic
Activity (Mus musculus [9]): Non-toxic
Activity (Mus musculus [10]): Non-toxic
IC50 (BT-474): 26.4 nM
IC50 (NCI-N87 [3]): 51.3 nM
IC50 [1]: 8.6 nM
IC50 [2]: 21.1 nM
solubility [11]: 16.7 µg/mL
inhibition in vivo at 200 mg/kg (SK-OV-3): 45.2%

Cc1ccc(S(=O)(=O)O)cc1.Fc1cccc(COc2ccc(Nc3ncnc4ccc(-c5ccc(CN6CCNCC6)o5)cc34)cc2Cl)c1
Activity (Mus musculus [12]): Toxic
Activity (Mus musculus [13]): Toxic
Activity (Mus musculus [7]): Toxic
Activity (Mus musculus [8]): Toxic
Activity (Mus musculus [9]): Toxic
Activity (Mus musculus [10]): Toxic
Activity (Mus musculus [14]): Toxic
Activity (Mus musculus [15]): Toxic
Activity (Mus musculus [16]): Toxic
Activity (Mus musculus [17]): Toxic
Activity (Mus musculus [18]): Toxic
Activity (Mus musculus [19]): Toxic
IC50 (BT-474): 41.9 nM
IC50 (NCI-N87 [3]): 29.2 nM
IC50 [1]: 12.3 nM
